# FXIa inh: inhibitors of human coagulation factor XIa. purified FXIa, Boc-Glu-Ala-Arg-AMC fluorogenic substrate. 220,000 tested, 0.14% active. P03951. inhibition, % at 5 µM. AID 798;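 active means inhibition of at least 40%; inactive means inhibition below 40%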;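 further: fluorescence of freed AMC excited at 355 nm; 0% = enzyme without compound and 100% = no enzyme blank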
# hK5 inh: blocks human kallikrein 5 protease activity; Q9Y337; recombinant hK5, fluorogenic AMC substrate cleavage; inhibition, % at 5 µM; 210,000 tested, 0.59% active; AID 873;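 active means inhibition of 40% or more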;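 further: 0% = enzyme controls without compound and 100% = no-enzyme blanks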
# Target sequence (Q9Y337 67-293 limits assumed): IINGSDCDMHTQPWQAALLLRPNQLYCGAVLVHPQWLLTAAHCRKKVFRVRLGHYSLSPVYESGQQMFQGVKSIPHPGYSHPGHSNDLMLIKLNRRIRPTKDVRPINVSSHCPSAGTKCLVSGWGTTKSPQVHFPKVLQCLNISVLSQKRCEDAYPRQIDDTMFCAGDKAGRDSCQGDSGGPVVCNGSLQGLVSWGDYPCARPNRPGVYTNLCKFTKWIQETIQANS
# EP2 mod: modulates human prostaglandin E2 receptor EP2 signaling; induction, % at 25 µM; 260,000 tested, 0.83% active; EP2-expressing cells, cAMP HTRF FRET, PGE2 co-stimulation; AID 940; P43116;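 active means compounds whose cAMP rise, as percent of the full-agonist control response, exceeds 60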;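 further: rat C6 glioma line stably carrying human EP2 under a CMV promoter; the protocol text gives 20 µM as final concentration; 100% = response of wells given 1 µM PGE2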
# Target sequence (P43116 whole entry, looked up): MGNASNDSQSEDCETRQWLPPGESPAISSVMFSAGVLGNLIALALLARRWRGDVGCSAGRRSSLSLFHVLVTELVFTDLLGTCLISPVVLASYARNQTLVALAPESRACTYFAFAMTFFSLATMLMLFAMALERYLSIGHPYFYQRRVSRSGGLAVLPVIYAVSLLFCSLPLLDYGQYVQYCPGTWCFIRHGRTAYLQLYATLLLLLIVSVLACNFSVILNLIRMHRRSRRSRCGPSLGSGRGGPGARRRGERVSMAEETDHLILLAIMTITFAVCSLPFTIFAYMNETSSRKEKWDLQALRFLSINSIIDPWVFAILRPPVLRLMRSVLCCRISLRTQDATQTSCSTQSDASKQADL
# thrombin 1536: blocks human thrombin protease activity; AID 1046; alpha-thrombin, Boc-VPR-AMC fluorogenic substrate cleavage; P00734; inhibition, % at 5 µM; 220,000 tested, 0.26% active;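 active means inhibition at or above 40%; inactive means inhibition below 40%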;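 further: 0% = enzyme with no compound and 100% = wells without enzyme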
#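 Material: human alpha-thrombin enzyme / Medium: pH 7.5 Tris (50 mM) with NaCl 150 mM, Tween 20 0.05% / Compound: single-point dosing at 5 µM, 0.2% DMSO / Incubation: enzyme reaction carried out at room temperature / Detection: AMC fluorescence, 355/460 nm / Read-out basis: percent inhibition scaled between no-compound controls and no-enzyme blanks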
# FXIIa inh: blocks human coagulation factor XIIa protease activity. P00748. purified FXIIa, Boc-QGR-AMC fluorogenic substrate, 2 h. inhibition, % at 5 µM. 220,000 tested, 0.3% active; in the data active means inhibition above about 40%;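 further: 0% = enzyme with no compound and 100% = blank without enzyme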
# PGE2 EP2 inh: blocks the human prostaglandin E2 receptor EP2; P43116; C6 glioma cells expressing human EP2, cAMP TR-FRET; cells stimulated with saturating PGE2; inhibition, % at 25 µM; 260,000 tested, 0.52% active;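 active means percent inhibition above 40 after rounding to a whole number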;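 further: rat C6 glioma host cells with rolipram phosphodiesterase inhibitor present; the protocol text gives 20 µM as final concentration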
# Starred values were filed as active, the others as inactive; . = no result shown. This is a sample that favours compounds with a hit; in the whole collection about 2.1% have one here.
SMILES,FXIa inh,hK5 inh,EP2 mod,thrombin 1536,FXIIa inh,PGE2 EP2 inh
Cc1nc2cc(N3CCC(C)CC3)c(NC(=O)C3CC3)cc2c(=O)n1Cc1ccccc1,.,.,34,.,.,12
C#CCOc1ccc(-c2nc3cnccn3c2NC2CCCC2)cc1OC,.,.,-98,.,.,12
COC(=O)c1c(NC(=O)c2cccs2)sc(C(=O)Nc2ccccc2C)c1C,.,.,-12,.,.,6
CC(/C=N/NC(=O)Cn1nnc(N)n1)=C\c1ccc(C(C)C)cc1,0,0,89*,-7,9,2
NS(=O)(=O)c1ccc(N=Nc2cc3ccccc3c(C(=O)O)c2O)cc1,.,.,-7,.,.,45*
CC(=O)O[C@@H]1CC2C(C)(C)[C@H](O)C[C@H](O)[C@]2(C)C2CC[C@@]3(C)C(=CC(=O)O[C@H]3c3ccoc3)[C@@]21C (stereo not given in full),.,.,0,.,.,9
COc1ccccc1CN(CC(=O)NCc1ccco1)C(=O)CNS(=O)(=O)c1ccccc1,-3,0,19,4,0,3
Nc1nc(Nc2ccc(Cl)cc2)nc(NCc2ccco2)c1[N+](=O)[O-],2,3,65*,-1,7,1
Cc1ccc(-c2ccc(S(=O)(=O)N3CCN(C)CC3)cc2)cc1,4,-12,-4,4,10,-1
COC(=O)[C@@]1(Cc2ccc(OC)cc2)[C@@H]2C(=CC(=O)[C@H]2CC(=O)C(=O)N(C)C)CN1C(=O)c1ccccc1,5,-6,4,3,17,16
CCCCOc1cccc(C(=O)N(Cc2ccco2)C2CCS(=O)(=O)C2)c1 (stereo not given),5,-9,17,1,15,10
CCCCCc1ccc(-c2ccc(/C=C/C(=O)O)cc2)nc1,-4,-5,62*,-13,3,5
CC1CN(CC(=O)Nc2nc3cc(Cl)ccc3s2)CC(C)O1 (stereo not given),.,.,-73,.,.,17
CCc1cc2ccccc2nc1SCC(=O)Nc1sc(C)c(C)c1C#N,.,.,11,.,.,9
Cc1cc(=O)oc2cc(OC(=O)CCN3C(=O)c4ccccc4C3=O)ccc12,-14,-25,19,8,63*,5
CCc1nn(CC(=O)NCCOC)c(=O)c2cc3oc(C)cc3n12,.,.,-34,.,.,5
COc1ccc(NC(=O)CSc2nc3c(cc2C#N)CCCCCC3)cc1OC,.,.,10,.,.,20
CNC(=S)N1CCN(C(=O)C(=O)Nc2ccc(C(=O)OC)cc2)CC1,.,.,-4,.,.,11
COc1ccc(OC)c(CN2CCN(C(=O)c3cccc4ccccc34)CC2)c1,-1,44*,18,4,17,21
Cn1c(=O)cc(OCC(=O)NC2CCCCC2)c2ccccc21,13,-15,-33,8,8,3
Cc1cccc(C)c1OCC(=O)NNC(=O)c1ccoc1C,0,-7,20,1,16,8
COc1ccc(-n2c(=O)c3c(C)c(C)sc3n(Cc3cccc(F)c3)c2=O)c(OC)c1,-5,-19,61*,3,-3,5
Cc1cc(Nc2ccccc2)c2c([N+](=O)[O-])cc(C)c(C)c2n1,5,-13,46,1,12,9
COc1cc(NC(=O)c2nccnc2C(=O)O)cc(OC)c1,4,122*,11,16,2,8
COc1ccccc1CC(=O)Nc1ccccc1C(=O)O,7,-20,8,3,12,4
SMILES,FXIa inh,hK5 inh,EP2 mod,thrombin 1536,FXIIa inh,PGE2 EP2 inh
O=C(N/N=C/c1ccco1)c1ccccc1OCc1ccccc1Cl,-6,-18,41,-5,0,8
COc1cc(/C=N/NC(N)=S)cc(Br)c1OCc1ccccc1F,8,-1,4,-4,9,7
CCOc1ccc2[nH]c(=O)c(C(c3nnnn3C3CCCCC3)N3CCN(CC)CC3)cc2c1 (stereo not given),-19,-1,-30,-3,-18,12
O=C(Cc1ccccc1)Nc1nc2ccc(F)cc2s1,.,.,-26,.,.,3
CCCn1c(=O)c(C(=O)NCCc2ccc(OC)cc2)c(O)c2ccccc21,.,.,71*,.,.,9
Cc1oc2c(c1C(=O)c1ccccc1)C(=O)C(=O)c1ccccc1-2,11,-12,-44,1,8,57*
CC1=CCC2C(=O)N(C(C)c3ccccc3)C(=O)C2C1 (stereo not given),64*,-6,21,1,13,7
O=C(Nc1ccccc1)C1=C(c2ccccc2)S(=O)(=O)CCS1(=O)=O,0,-1,-89,8,11,46*
COc1ccc(C(=O)Cn2nc(C)n3c(cc4ccsc43)c2=O)cc1,.,.,14,.,.,.
CCc1nc2ccccc2c(C(=O)OCC(=O)C(C)(C)C)c1C,29,32,-88,47*,27,4
N#Cc1cc2c(nc1SCc1ccccc1)CCC2,11,-4,40,5,20,42*
CC(=O)NC(CC(=O)OCC(=O)c1c(N)n(C)c(=O)n(C)c1=O)c1ccccc1 (stereo not given),34,15,-7,-4,40*,7
COC(=O)c1ccc2nc(NC(=O)CN3C(=O)CCC3=O)sc2c1,13,50*,-15,15,21,8
O=C(COC(=O)[C@H](Cc1ccccc1)NC(=O)c1ccco1)NC(c1ccccc1)c1ccccc1,-11,-9,62*,-4,-10,11
Cc1ccc(NC(=O)CCSCCC(=O)Nc2ccc(C)c(C)c2)cc1C,2,1,-22,-2,9,16
COc1ccc(C2CC(=O)C3=C(C2)NC(C)=C(C(=O)OC2CCCC2)C3c2ccc(C)o2)cc1OC (stereo not given),.,.,-6,.,.,40*
COC(=O)c1c(C)nc2c(c(SC)nn2-c2ccccc2)c1N,5,-2,63*,1,11,12
CCCN1Cc2cccc(C(=O)Nc3ccc4c(c3)OCO4)c2C1=O,2,14,20,-3,11,.
CC(C)(C)c1csc(NC(=O)CSc2nc3sc4c(c3c(=O)[nH]2)CCCC4)n1,.,.,-63,.,.,8
CCOC(=O)c1c(-c2ccc(C)cc2)csc1NC(=O)CC,.,.,78*,.,.,6
O=S(=O)(c1ccc2ccccc2c1)N1C=CC(C(F)(F)F)=NCC1,-8,3,-42,-2,0,18
CCc1nc2sc3c(c2c2nnc(SCC(=O)NCc4ccc5c(c4)OCO5)n12)CCC(C)C3 (stereo not given),.,.,80*,.,.,14
CCc1ccc2[nH]c(=O)c(CN(Cc3cccs3)C(c3nnnn3C3CCCC3)C(C)C)cc2c1 (stereo not given),.,.,63*,.,.,10
NNC(=O)CNC(c1ccccc1)c1cc(Br)ccc1NC(=O)c1cccc(Cl)c1 (stereo not given),-1,-17,28,-6,4,4
COc1ccc(C2CC(=O)C3=C(C2)NC(C)=C(C(=O)OC(C)C)C3c2cccs2)cc1OC (stereo not given),.,.,-17,.,.,12
CC(C)(C)C(=O)Nc1ccc(Cl)cc1-c1nc2ccccc2s1,.,.,28,.,.,10
COCCNC(=O)CSc1nnc2c(Cl)cc(Cl)cn12,2,52*,3,17,56*,12

# High-throughput results as filed in PubChem.
